BB579 growth dn: growth inhibitors of yeast BB579 in restrictive medium, primary screen, yeast lifespan-shortening project, S. cerevisiae; OD615, 48 h; inhibition, % at 10 µM; 140,000 tested, 0.51% active;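 active means inhibition above a set limit, 3 SD over the mean compound inhibition, cut at about 44% in these data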
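Test system: DeaD yeast strain BB579 / Buffer or medium: restrictive glucose-based CSMM-D medium / Doses: single 10 µM dose / Schedule: 4 h cell preincubation, 48 h compound exposure, 30 °C humidified / Technique: culture absorbance at 615 nm / Controls: amphotericin B positive control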
sdo1 growth: growth rescue of sdo1-depleted yeast, primary screen, S. cerevisiae, bone marrow failure model | 140,000 tested, 0.21% active | z-score at 10 µM | S. cerevisiae sdo1-depleted JHY4D growth rescue, OD600 30 h; active compounds read high; pdr5 snq2 efflux-pump mutant strain;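 active means z-score above 3 at both the 24 hr and the 30 hr optical density reads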;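 further: z-score against mean and SD of all compound wells on the same plate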
Yeast lifespan up: compounds extending yeast replicative lifespan, primary screen, S. cerevisiae, OD615; S. cerevisiae growth with nicotinamide; deaD strain in restrictive glucose medium; inhibition of the nicotinamide effect, % at 10 µM; 130,000 tested, 0.68% active; AID 775, 2007;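 active means inhibition above a set limit, placed 3 SD over the median of all compounds, cut at about 26% in these data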;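 further: 0% = nicotinamide-treated wells and 100% = cells grown without nicotinamide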
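Test system – modified budding yeast, DeaD strain · Compound – single dose 10 µM compound, 0.25% DMSO · Times – culture preincubation 4 h, compound exposure 48 h, both 30 °C · Detection – optical density (absorbance) at 615 nm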
Efa HMGR inh: inhibitors of E. faecalis class II HMGR, primary screen, biochemical, Enterococcus faecalis; purified E. faecalis HMGR, NADPH absorbance 340 nm kinetic; inhibition, % at 10 µM; 190,000 tested, 0.41% active; HMG-CoA reductase (Enterococcus faecalis, mvaE);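 active means inhibition above a set limit, the median over all tested compounds plus 3 SD, cut at about 9.5% in these data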;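 further: enzyme runs in reverse so mevalonate oxidation gives rising NADPH absorbance; 0% = complete reaction with DMSO and 100% = background rate lacking mevalonate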
The depositor's hits bear a star; / = not tested or not shown. Most compounds without a hit are left out; they make up all but 1.3% or so of the library.

SMILES | BB579 growth dn | sdo1 growth | Yeast lifespan up | Efa HMGR inh
COc1ccc(-c2nc(CN3CCCCC3c3cccnc3)c(C)o2)c(F)c1 (centres undefined) | / | / | / | 16*
COc1ccccc1OCCC(=O)OCC(=O)c1c(N)n(C)c(=O)n(C)c1=O | / | / | / | 4
O=[N+]([O-])c1ccc(N/N=C/c2ccc[nH]2)cc1 | 87* | -1.2 | -6 | -1
O=C(c1cnn2c(C(F)F)cc(C3CC3)nc12)N1CCCC1 | -4 | 0.05 | 107* | -1
COc1ccc(NC(=S)N(CCN2CCOCC2)Cc2ccccc2F)cc1 | / | / | / | 12*
Cc1cccc(/C(N)=N/OC(=O)c2cccs2)c1 | 10 | -2 | -23 | -1
COC(=O)[C@H](Cc1ccccc1)NC(=O)O[C@@H]1C(=O)c2cc(Br)ccc2O[C@H]1c1cccc(OC)c1 | -38 | -0.69 | 5 | 11*
CCOC(=O)C1=C(CSc2nc(CC)c(C)cc2C#N)OC(N)=C(C#N)C1c1ccc(OC)cc1 (centres undefined) | -17 | -0.35 | / | -6
CN1CCN(/N=C/c2cccc(Cl)c2Cl)CC1 | -40 | 0.52 | 30* | -6
O=C(O)C(Cc1ccccc1)N1C(=O)/C(=C/c2ccccc2)SC1=S (centres undefined) | -36 | 0.23 | 33* | -6
Cc1ccc(S(=O)(=O)NCC(=O)N(CC(=O)NCC2CCCO2)Cc2ccco2)cc1 (centres undefined) | / | / | / | 7
Cc1cccc(OCC(=O)N/N=C\c2cn(C)c3ccccc23)c1 | / | / | / | -7
CCOc1ccccc1N1CCN(C(=O)CC(C)(C)C)CC1 | / | / | / | 11*
O=C(NCc1ccco1)c1cc(C(=O)C2CCCCC2)c[nH]1 | -56 | 0.09 | 96* | 2
COc1ccc(-c2[nH]ncc2CNC(C)c2cn(C)nc2C)c(F)c1 (centres undefined) | / | / | / | -1
Cn1nnnc1SCC(=O)C(C)(C)C | / | / | / | -7
COc1cccc(CC2(CO)CCCN(Cc3c(C)cc(C)cc3-n3cccn3)C2)c1 (centres undefined) | / | / | / | -3
C/C=C/C(=O)OCC(=O)Nc1nc2ccc(C)cc2s1 | -19 | 0.06 | 49* | 1
COc1ccccc1OCCN1CSC(=S)N(C)C1 | 53* | -2 | 14 | -6
Cc1ccc(-n2nc(C)c(C(=O)O)n2)c(C)c1 | -2 | 1.3 | -1 | -2
COc1cc(C(=O)NCCc2ccc(S(=O)(=O)N3CCCC3)cc2)cc(OC)c1OC | / | / | / | -5
Cc1ccc(/C=C2\SC(=S)N(C(Cc3ccccc3)C(=O)O)C2=O)cc1 (centres undefined) | -48 | -0.08 | 8 | -2
c1ccc2c(c1)oc1c(N3CCOCC3)ncnc12 | 56* | -0.54 | -14 | -4
COc1cccc(-n2cc(CNCc3c(C(=O)N(C)C)nc4ccc(Cl)cn34)cn2)c1 | / | / | / | 1
Cc1cccc(OCC(=O)NNC(=O)CSc2ncc(C#N)c(N)n2)c1 | -6 | 2 | -12 | 5
SMILES | BB579 growth dn | sdo1 growth | Yeast lifespan up | Efa HMGR inh
Cc1cc(OCCCCn2ccnc2)cc(C)c1Cl | / | / | / | 0
COC(C(=O)Nc1ccc(S(=O)(=O)Nc2ccc(F)cc2)cc1)c1ccccc1 (centres undefined) | -43 | -0.57 | 2 | 6
O=C1CC(=O)N(Cc2ccco2)C(=S)N1 | -14 | 1 | -16 | 21*
CCCn1c(=O)c(C(=O)NCc2ccncc2)c(O)c2ccccc21 | -7 | -2.5 | 28* | -1
CCC(C)(C)c1ccc(OCCCC[n+]2cccc(C)c2)c(C(C)(C)CC)c1 | / | / | / | -3
CCc1nnc(NC(=O)CSc2nnc(COc3cccc(C)c3)o2)s1 | -12 | -0.9 | 27* | -8
COc1cc(NC(=S)N2CCN(C(=O)C3CCCO3)CC2)c(OC)cc1Cl (centres undefined) | -20 | 1.2 | -2 | 0
CCCn1c(=O)c(C(=O)NNS(=O)(=O)c2ccc(C)cc2)c(O)c2ccccc21 | -13 | -1 | 21 | 3
CCCNC(=O)CN1C(=O)NC(CCc2ccccc2)C1=O (centres undefined) | / | / | / | 12*
CCS(=O)(=O)n1nc(-c2ccco2)nc1N | / | / | / | 10*
C[C@]12CC[C@@H]3c4ccc(O)cc4CC[C@H]3[C@@H]1CC[C@@H]2OC(=O)CCC(=O)O | -61 | -0.89 | 57* | -3
C=CCNC(=S)N/N=C(\C)c1ccccn1 | 93* | -0.75 | -10 | -5
N#CC(C#N)=Cc1cc2ccccc2nc1N1CCCCC1 | -24 | -1.8 | 36* | -9
COc1ccc(NS(=O)(=O)c2cc(NC(=O)c3nc4nc(C)cc(C)n4n3)ccc2C)cc1 | / | / | / | -9
Cc1ccc(C(=O)N/N=C/C=C/c2ccccc2)o1 | / | / | / | 11*
O=C(Oc1c(Cl)cc(Cl)c2cccnc12)c1cccc([N+](=O)[O-])c1 | 100* | -2.4 | -12 | -1
COc1ccc(CNC(=O)CCn2c(=O)oc3ccccc32)c(OC)c1 | / | / | / | -1
O=C(Cn1c(=O)oc2ccccc21)NCCc1ccccc1Cl | / | / | / | -7
CN(/C=C/C(=C\C=[N+](C)c1ccccc1)OCCCS(=O)(=O)[O-])c1ccccc1 | / | / | / | 1
CCc1ccc2c(c1)C1(C(=O)N2)N2CCCC2C(C(=O)c2ccc3ccccc3c2)C12C(=O)Nc1ccccc12 (centres undefined) | -21 | -0.01 | 3 | -7
O=C(O)CCC(=O)NC(c1ccccc1)c1ccccc1 | / | / | / | 14*
CCOC(=O)CCC(NC(=O)CCC(=O)NC(CCC(=O)OCC)C(=O)OCC)C(=O)OCC (centres undefined) | 11 | 1.2 | -1 | -2
CCn1c(=O)c(C(=O)NNS(=O)(=O)c2ccc(C)cc2)c(O)c2ccccc21 | -15 | -1.2 | 32* | -1
CCN1CCCC1CNS(=O)(=O)c1ccc(Cl)c(C(F)(F)F)c1 (centres undefined) | / | / | / | -4
O=C1CN(CC(=O)N2CCCCC2)c2ccccc2O1 | 46* | 0.35 | 0 | -8
SMILES | BB579 growth dn | sdo1 growth | Yeast lifespan up | Efa HMGR inh
COC(=O)CSc1ccc(S(=O)(=O)N2CCCCCC2)cc1[N+](=O)[O-] | / | / | / | -4
COc1ccc(NC(=O)c2ccc(Oc3ncccn3)cc2)cc1 | / | / | / | -2
Cc1cccc(CSc2cccc3cccnc23)c1 | 96* | -1.4 | -12 | -2
CC1CN(C2CCN(C(=O)c3cccc(Cl)c3)CC2)CC(C)O1 (centres undefined) | -30 | -0.67 | -14 | 0
CC(=O)N1CCN(CCN=CC2=C(O)CC(c3cccs3)CC2=O)CC1 (centres undefined) | -15 | 0.09 | 36* | -1
CC(=O)Nc1nnc(Cc2c[nH]c3ccccc23)s1 | / | / | / | -3
CCN(CC)c1ccc(/C=C2/C(=O)ON=C2C)cc1 | -34 | -0.52 | 40* | 2
Cc1ccc([N+](=O)[O-])cc1Nc1nc(N2CCOCC2)nc(N2CCOCC2)n1 | / | / | / | 10*
O=S(=O)(/N=C(/Nc1ccccc1)C(F)(F)F)c1ccccc1 | -3 | 0.32 | 7 | -5
Oc1ccc2ccccc2c1C=Nc1ccc(N2CCOCC2)cc1 | -16 | -0.05 | 49* | -1
CC(=O)C(C(C)=O)c1c(Cl)c(O)c(O)c2c(C(=O)c3ccccc3)coc12 | -32 | -0.38 | 37* | -4
Cc1ccc(C)c(N2CCN(S(=O)(=O)c3c(C)noc3/C=C/N(C)C)CC2)c1 | -15 | 0.66 | 36* | -3
CC(=O)N1c2ccccc2N(Cc2ccc(C)cc2C)C(=O)C1(C)C | -6 | -0.65 | -9 | 2

From PubChem
